From PubChem BioAssay
The full list was thinned out, with hits kept by preference.
BB579 growth dn: growth inhibitors of yeast BB579 in restrictive medium, primary screen, yeast lifespan-shortening project, S. cerevisiae. OD615, 48 h. actives 0.51% (n = 140,000). inhibition, % at 10 µM;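 active = inhibition above a set limit, 3 SD over the mean compound inhibition, cut at about 44% in these data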
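System: DeaD yeast strain BB579; buffer or medium: CSMM-D dextrose restrictive medium; technique: OD at 615 nm; schedule: 4 h cell preincubation, 48 h compound exposure, 30 °C humidified; doses: single 10 µM dose; controls: amphotericin B 10 µg/mL, positive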
Yeast life ext: compounds extending yeast replicative lifespan, primary screen, S. cerevisiae, OD615; AID 775, 2007; inhibition of the nicotinamide effect, % at 10 µM; S. cerevisiae growth with nicotinamide; deaD strain in restrictive glucose medium; actives 0.68% (n = 130,000);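 active = inhibition above a set limit, placed 3 SD over the median of all compounds, cut at about 26% in these data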;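 also: 0% = nicotinamide-treated wells and 100% = cells grown without nicotinamide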
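Assay system: engineered S. cerevisiae DeaD replicative-lifespan strain, galactose-grown log-phase cells; medium: restrictive CSMM-D dextrose medium; also added: nicotinamide, 1.5 mM, co-present with compound; schedule: 48 h compound exposure at 30 °C, humidified; detection: absorbance at 615 nm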
PostGolgi ctrl: growth inhibition of yeast control strain, primary screen, counter-screen for post-Golgi transport modulator project | efflux-deficient yeast background strain, growth absorbance A615, 16 h | inhibition, % at 10 µM | actives 5% (n = 98,000) | AID 738, 2007
PostGolgi yeast: phenotypic screen on post-Golgi transport, primary screen. actives 0.9% (n = 98,000). post-Golgi transport phenotypic cell assay. inhibition, % at 10 µM. AID 739, 2007;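 also: yeast cells grown in 1536-well plates; yeast grown about 18 h at 30C before absorbance read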
Active calls of the source: *; . = not tested or not shown. Rule as the data show it, unless noted: active = inhibition above about 30%; inactive = the rest.

SMILES	BB579 growth dn	Yeast life ext	PostGolgi ctrl	PostGolgi yeast
Cc1ccc(-c2ccc(=O)n(CC(=O)N3CCN(c4cc(Cl)ccc4C)CC3)n2)cc1	2	-10	47*	17
CCSc1nnc(NC(=O)c2nn(C(C)C)c(=O)c3ccccc23)s1	-54	-15	30*	7
CC(NC(=O)Nc1ccc(Cl)cc1)C(c1cccs1)N1CCOCC1 (configuration not stated)	49*	-7	-1	9
CCc1ccc(/C=N/NC(=O)c2cc(-c3ccccc3OC)nc3ccccc23)s1	-23	-11	75*	9
COc1ccc(S(=O)(=O)Cc2ccc(C(=O)N3CCN(c4cccc(C)c4C)CC3)o2)cc1	11	-9	35*	1
CCC(c1nnnn1C1CCCCC1)N1CCN(C2CCCC2)CC1 (configuration not stated)	-6	-15	11	-3
CC(=O)c1c(C)[nH]c(C(=O)OCn2nnc3ccccc3c2=O)c1C	-51	-1	23	25
N#Cc1c(NC(=O)CSc2nnc(-c3ccccc3)o2)sc2c1CCCC2	-66	-12	7	13
O=C(Nc1ccc2c(c1)OCO2)C1CCCN1C(=O)NCc1ccccc1 (configuration not stated)	-31	57*	-2	-3
O=C(COCC(=O)Nc1cccc(C(F)(F)F)c1)Nc1cccc(C(F)(F)F)c1	-69	-16	43*	3
COCn1ccnc1C(O)(c1ccc(OC)cc1)c1ccc(OC)cc1	14	11	.	.
COc1cc(C(=O)NC(c2ccccc2)c2ccccc2)cc(Cl)c1OC	-15	-2	.	.
CC(C)(C)Cc1cc(N)on1	-13	7	.	.
CC(C)CCn1c(Oc2ccccc2Cl)nc2c1c(=O)n(C)c(=O)n2C	-34	6	32*	15
COc1cc(S(=O)(=O)N2CCN(c3ccccc3F)CC2)ccc1Cl	-32	-6	48*	1
O=[N+]([O-])c1ccc(NCCCNS(=O)(=O)c2ccc(Cl)cc2)c(Cl)c1	-37	-13	72*	36*
Nc1c(S(=O)(=O)c2ccccc2)c2nc3ccccc3nc2n1/N=C/c1ccco1	-46	-13	24	7
CN(C)c1ccc(C(c2nnnn2CCOC(=O)Nc2ccc(Cl)cc2)N2CCOCC2)cc1 (configuration not stated)	-30	-19	34*	-1
CCSc1nnc(NC(=O)c2nc(-c3ccccc3)n(-c3ccccc3)n2)s1	-22	-4	16	2
CON(C)c1nc(OCCNC(=O)OCc2ccc(Cl)cc2C)nc(N(C)C)n1	-36	.	.	.
O=C(Nc1ccc2c(c1)OCCO2)c1cc2sccc2n1Cc1ccc(F)cc1	-38	-4	53*	-5
Cc1ccc(/C=N/c2sc(Cc3ccccc3)c(C)c2C(N)=O)o1	-31	1	.	.
COc1ccc(/C=N/n2c(SC)nnc2-c2ccccc2)cc1C	-39	-8	43*	-1
Cc1onc(-c2ccccc2Cl)c1C(=O)N1CCN(c2cccc(Cl)c2)CC1	-49	-4	-7	20
Cc1cc(C)cc(NC(=O)c2nnn(Cc3cc(C)ccc3C)c2N)c1	-34	-16	37*	-8
SMILES	BB579 growth dn	Yeast life ext	PostGolgi ctrl	PostGolgi yeast
O=C(Nc1ncc(Cc2cccc(Cl)c2)s1)c1cccs1	-93	-16	47*	1
CNC(=O)COc1ncnc2sccc12	-16	-14	-4	3
O=C(Nc1ccc(N2CCOCC2)cc1)C1CCCN(S(=O)(=O)c2cccc(C(F)(F)F)c2)C1 (configuration not stated)	-18	-3	2	-1
O=C1c2cccc3c([N+](=O)[O-])ccc(c23)C(=O)N1c1ccc(Cl)cn1	-23	33*	19	68*
Cc1cccc(N2CCN(C(=O)Cn3cccc3)CC2)c1C	1	-7	8	4
C=CCN1C(=O)C2(/C(=C(\O)c3ccc4c(c3)OCCO4)C(=O)C(=O)N2CCCOC)c2ccccc21 (configuration not stated)	-70	-14	41*	-10
COc1ccc(C(=O)Nc2ccc(S(=O)(=O)NC(C)=O)cc2)cc1	-57	-9	36*	-8
CCOC(=O)C1CCN(CC(O)COc2ccc(C(C)(C)CC)cc2)CC1 (configuration not stated)	4	-7	79*	87*
COc1cc(/C=C/C(=O)N2CCCC2)cc(OC)c1OC	-14	-3	.	.
CCc1ccc(NS(=O)(=O)c2ccc(OC)c(C)c2)cc1	-47	14	36*	-10
CCC(C(=O)N1CCc2ccccc2C1)n1nc(C)n2c(cc3occc32)c1=O (configuration not stated)	-19	14	30*	-4
CCCNC(=O)CN(C1CCCCC1)S(C)(=O)=O	-45	-4	-11	21
